An excerpt weighted towards active compounds, which were near 1.7% of everything screened.
SR-BI DiI inh = inhibitors of mouse SR-BI mediated HDL lipid uptake; inhibition, % at 12.5 µM; ldlA[mSR-BI] CHO cells, DiI-HDL uptake fluorescence, 3 h; 320,000 tested, 0.96% active; Q61009;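 active = mean replicate inhibition of at least 70% and a set share of replicates each scoring 70 or more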;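 note: 0% = median of neutral control wells and 100% = median of positive control wells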
CaV13 ICDI inh = Primary screen for inhibitors of IQ motif and Ca2+-dependent inactivation inhibitor domain binding in CACNA1D, Förster resonance energy transfer in living cells, …. HEK cells, CFP/YFP FRET ICDI-IQ, plate reader, 10 min; percent FRET-ratio fall versus neutral wells. inhibition, % at 12.3 µM. 340,000 tested, 0.098% active. AID 743397;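 active = mean replicate inhibition of at least 30% and at least 1% of replicates passing that level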;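 note: 0% = median of the neutral control wells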
NTR1 agonist = NTR1 (human) agonism; P30989; NTR1-U2OS beta-arrestin-GFP spot imaging, agonist mode; activation, % at 20 µM; 330,000 tested, 0.17% active; AID 493036;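 active = activation at or above 40% of the spot to cytoplasm intensity ratio, with at least 20 cells analyzed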;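 note: 0% = DMSO without peptide and 100% = 100 nM NTR1 peptide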
Target sequence (P30989 whole entry, looked up): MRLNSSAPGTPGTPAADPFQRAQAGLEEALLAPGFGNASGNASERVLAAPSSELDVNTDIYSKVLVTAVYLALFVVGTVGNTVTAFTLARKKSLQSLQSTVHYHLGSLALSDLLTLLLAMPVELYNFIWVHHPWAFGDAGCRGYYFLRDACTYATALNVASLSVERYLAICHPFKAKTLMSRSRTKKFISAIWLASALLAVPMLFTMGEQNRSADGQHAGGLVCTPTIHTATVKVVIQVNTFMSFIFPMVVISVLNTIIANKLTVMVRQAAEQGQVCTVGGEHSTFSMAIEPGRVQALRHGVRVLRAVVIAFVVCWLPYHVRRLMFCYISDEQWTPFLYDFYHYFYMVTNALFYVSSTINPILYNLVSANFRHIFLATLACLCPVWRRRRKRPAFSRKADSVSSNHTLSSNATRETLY
V-ATPase pH = yeast V-ATPase proton transport regulation by pHLuorin. response, % at 10 µM. 350,000 tested, 0.37% active. S. cerevisiae, pHLuorin cytosolic pH fluorescence. AID 504577; in the data active = response mostly above about 7.3%, no sharp cut-off; inactive = mostly below about 5.4%; note: actives read high
SR-BI DiI-HDL act = enhances SR-BI lipid uptake from DiI-HDL. 320,000 tested, 0.096% active. CHO ldlA[mSR-BI] cells, DiI-HDL uptake fluorescence, 3 h; 100 = double the neutral-control signal. activation, % at 12.5 µM. AID 504775;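 active = mean replicate activation of at least 60% and every replicate at or above 60%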;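 note: 0% = median plate neutral-control signal and 100% = twice that signal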
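Assay system: CHO ldlA[mSR-BI] cells, LDL receptor-null, SR-BI overexpressing; medium: Ham's F12 with 0.5% BSA, HEPES 25 mM, pH 7.4; also added: DiI-HDL 10 µg/mL; timing: 3 h uptake period with compound, 37 °C; signal: DiI fluorescence, bottom read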
Vif imaging = HIV Vif inhibition; HEK293T cells, Vif self-association by quenched fluorescence, imaging, 24 h; inhibition, % at 7.49 µM; 340,000 tested, 0.35% active; AID 602346; in the data active = inhibition above about 50%, passing the limit was not always enough
Numbers without * were called inactive.

How did Cc1ccc(S(=O)(=O)N2CC3=C(C2)C2CC2(C)C3)cc1 (stereo not given) do in these assays?
CaV13 ICDI inh: -7

Results for CC/C(=N/Nc1cccc(C)c1)c1cnnc(SC)n1 ?
SR-BI DiI inh: inconclusive; CaV13 ICDI inh: -9; NTR1 agonist: 1; V-ATPase pH: 4; SR-BI DiI-HDL act: -71; Vif imaging: 82*

What do the screens show for `COc1ccc(CN2CN(S(=O)(=O)c3ccccc3)c3nc4ccccc4nc32)cc1`?
CaV13 ICDI inh: -3; NTR1 agonist: 2; V-ATPase pH: -2; Vif imaging: 4

Results for COC(=O)Cc1nnn2c1[C@H](C)[C@@H](OC)c1cccc(Cl)c1-2 ?
CaV13 ICDI inh: -4

What do the screens show for `Cc1ccc(S(=O)(=O)N2CCC(C(=O)NNC(=O)c3ccccc3O)CC2)cc1C`?
SR-BI DiI inh: 72*; CaV13 ICDI inh: -15; NTR1 agonist: 0; V-ATPase pH: -1; SR-BI DiI-HDL act: -72; Vif imaging: 1

Results for CCCCS(=O)c1c(O)c2ccccc2[nH]c1=O (stereo not given) ?
SR-BI DiI inh: -8; CaV13 ICDI inh: -5; NTR1 agonist: 1; V-ATPase pH: 0; SR-BI DiI-HDL act: 8; Vif imaging: 2

Results for COc1cc(OC)cc(C(=O)N(CN2CCCC2=O)c2ccccc2OC)c1 ?
SR-BI DiI inh: -3; CaV13 ICDI inh: -9; NTR1 agonist: 0; V-ATPase pH: -2; SR-BI DiI-HDL act: 3; Vif imaging: 54*

Results for Cc1cc([N+](=O)[O-])cnc1Sc1nccn1C ?
SR-BI DiI inh: 14; CaV13 ICDI inh: -19; NTR1 agonist: 0; V-ATPase pH: 5; SR-BI DiI-HDL act: -14; Vif imaging: 2

What do the screens show for `CC(C)c1cc(C(=O)N/N=C/c2c[nH]c3ccccc23)n[nH]1`?
SR-BI DiI inh: 28; CaV13 ICDI inh: -11; NTR1 agonist: -1; V-ATPase pH: -5; SR-BI DiI-HDL act: -28; Vif imaging: -2

How did CCOc1ccc(S(=O)(=O)N2CCN(C(=O)c3sccc3C)CC2)cc1 do in these assays?
SR-BI DiI inh: -9; CaV13 ICDI inh: -6; NTR1 agonist: 0; V-ATPase pH: 0; SR-BI DiI-HDL act: 9; Vif imaging: 27

How did CC1CCc2c(sc3ncn(CCO)c(=O)c23)C1 (stereo not given) do in these assays?
SR-BI DiI inh: -6; CaV13 ICDI inh: 7; NTR1 agonist: 2; V-ATPase pH: -3; SR-BI DiI-HDL act: 6; Vif imaging: 5

Results for CC1CCCCN1Cc1c(O)ccc2c(=O)c(-c3nc4ccccc4s3)coc12 (stereo not given) ?
SR-BI DiI inh: 12; CaV13 ICDI inh: 44*; NTR1 agonist: -1; V-ATPase pH: 0; SR-BI DiI-HDL act: -12; Vif imaging: -4

Results for CN(C)c1ccc(/C=C/C(=O)c2ccc3c(c2)OCO3)cc1 ?
SR-BI DiI inh: 0; CaV13 ICDI inh: -107; NTR1 agonist: -4; V-ATPase pH: 1; SR-BI DiI-HDL act: 0; Vif imaging: active

Results for CC(=O)Nc1ccc(NCN2C(=O)[C@@H]3[C@H]4CC[C@H](C4)[C@@H]3C2=O)cc1 ?
SR-BI DiI inh: 16; CaV13 ICDI inh: -5; NTR1 agonist: -1; V-ATPase pH: 0; SR-BI DiI-HDL act: -16

Results for COc1cccc(OC)c1C(=O)N1CCN(Cc2ccccc2C)CC1 ?
SR-BI DiI inh: -67; NTR1 agonist: 1; V-ATPase pH: -5; SR-BI DiI-HDL act: 67*; Vif imaging: 18

Results for CN(c1ccc(Br)cc1)S(=O)(=O)c1ccc2[nH]cc(C(=O)NCCN3CCOCC3)c(=O)c2c1 ?
SR-BI DiI inh: -10; CaV13 ICDI inh: -4; NTR1 agonist: 0; V-ATPase pH: 6; SR-BI DiI-HDL act: 10; Vif imaging: 3

How did CCC1CCCCN1CCCNC(=O)c1ccc2c(c1)c(C)c(C)n2C (stereo not given) do in these assays?
SR-BI DiI inh: 38; CaV13 ICDI inh: -2; NTR1 agonist: -1; V-ATPase pH: 3; SR-BI DiI-HDL act: -38; Vif imaging: -5
